Assay results as given in the EternaBench riboswitch data.

Test system: MS2 coat protein
Assay: apparent Kd, MS2 coat protein; higher = weaker binding; RNA-MaP array; FMN 200 µM where present
Outline: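 Designs were transcribed by stalled E. coli RNA polymerase on Illumina sequencing-chip clusters. They were titrated with SNAP-549-labelled MS2 coat protein from 0.7 or 1.5 nM, doubling to 3 µM, without and then with constant ligand. Buffer: 100 mM Tris-HCl pH 7.5, 80 mM KCl, 4 mM MgCl2, BSA, DTT, yeast tRNA, Tween-20. Green signal was normalised to red-channel RNA signal and control-cluster median Fmax. Apparent Kd is the median of filtered per-cluster binding-curve fits.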

[1] = designed as: ON switch for flavin mononucleotide, no ligand
[2] = ligand present: flavin mononucleotide, designed as: ON switch for flavin mononucleotide
[3] = designed as: OFF switch for flavin mononucleotide, no ligand
[4] = ligand present: flavin mononucleotide, designed as: OFF switch for flavin mononucleotide

| Sequence | apparent Kd [1] [nM] | apparent Kd [2] [nM] | apparent Kd [3] [nM] | apparent Kd [4] [nM] |
| --- | --- | --- | --- | --- |
| CCAUGCAUAGCGAUAUGAUCGAGAGAUCAUGUCGCUAAAUUUAGAAGGACAUGAGGAUCACCCAUGUAGGAUAUGGGAGCAUGC | 58.4 | 17.8 | – | – |
| AGACCGCUACGCCGGUUUCACGCACAGGAUAUGCGGUUACAUGAGGAUCACCCAUGUGGCCAUGUGCAGAAGGGUGGUUCGUGC | 21.2 | 14.9 | – | – |
| CACGCAUGUGGAGGAUAUGCAGUUAACAUAAGCGCAGAAGGCCACAUGAGGAUCACCCAUGUCCAGCAUUAGCUGAUGUUGAUC | – | – | 385 | 195 |
| AAAAAACAUGAGGAUCACCCAUGUCAGGAUAUCUGUAUUCAAUCCUCGGAUUGAAUACAGAGAAGGGACAUGGA | – | – | 42 | 22.8 |
| UUAUUAUAUGUAGGAUAUGCAUAUUAUUAUUAUGCAGAAGGACAUGAGGAUCACCCAUGUAUAUUAUUGUUAUAUAUUAUAUAU | – | – | 24.8 | 39.3 |
| UGGUGAAGUGUAGGAUAUGGAGGUGGGUUUUGGCCAGAAGGACAUGAGGAUCACCCAUGUGGUAGAGGGUUGGUGGUGGCCCGU | – | – | 16.7 | 15.2 |
| CCAAGAAUAGGAUAUACACCGUGUCAGCUUUUAUAUAUCGCACAUGAGGAUCACCCAUGUAGAAGGGUUCUCUC | – | – | 676 | 564 |
| GCCCGGCAUACAUGAGGAUCACCCAUGUCAGAAAGGGUAAUCAGAAGGUACUAUUAGAGAAAGAGUAAGGAUAUGAAGCCGGGC | 599 | 134 | – | – |
| ACUAUACGAGGAUAUGCUGUCAGUACUCCGAGGUUAGUUUGACAUGAGGAUCACCCAUGUAGAAGGCGUUUACU | – | – | 24.8 | 22.2 |
| AGUUAAUAUCGAGGAUAUAAGUCUAAGACAUGAGGAUCACCCAUGUGUGUCUUAGAAGGCGAUAUUAACAGCAUGUUACAUGCA | 48.3 | 8.07 | – | – |
| GAACGAUUGCCUACAUGAGGAUCACCCAUGUGGCUGACAAGCAGAAGGGCGGGUUUCAUUCUCCCGUAGGAUAUGCGCGUUCCA | 6.89 | 5.14 | – | – |
| UCGCUGCGAGGAUAUACGUUCGCGCGCUUUCGUUUGCGCGUACAUGAGGAUCACCCAUGUAGAAGGCGCGCUGC | – | – | 16.4 | 15.5 |
| CAGAAGUCAGGAUAUGCAUGGCGGGACUUGCGUCGUGGCGUGCAGAAGGGACAUGAGGAUCACCCAUGUAAAGC | – | – | 50.9 | 51.2 |
| CUUUAGUGAGGAUAUGUGGCUUCGAUCGUGAGAUCGAGGCUACAGAAGGCACAUGAGGAUCACCCAUGUUCCUA | – | – | 16.6 | 59.4 |
| CGUGUCAUCGAGAAGGCCUCAACAUGAGGAUCACCCAUGUUGUAAUAUGGGAGGAUAUCGAUGAUACAGCUACGUUUCGUAGCC | 19.5 | 6.48 | – | – |
| GCGCGCGCAGGAUAUACAAUGGGCCCGGGAAACCGGGCCCUACAUGAGGAUCACCCAUGUAGAAGGGUGUGUGU | – | – | 606 | 468 |
| CGGCACCAAGGAUAUACAUGAGGAUCACCCAUGUUUUUUGGGCCCUUAAAAUCUACGUGUAGAAGGUGGGUCGA | – | – | 49.9 | 56.9 |
| AGUCGGAGCAGAGGAUAUACAUGAGGAUCACCCAUGUAAUAAAGUGAAGCCUGGAAACAGGUAAUGUAGAAGGCUGCUCCGACA | – | – | 11 | 84.7 |
| GCCAUCGCGUGAGGAUAUGCUCCGGUUUCCGGAGCAGAAGGCAUGUCAUAAGACAUGAGGAUCACCCAUGUAGUUAAGAUGGCA | 238 | 9.79 | – | – |
| CCCUGAGACCGGUUAAUUGGCUGAUAGGAUAUCCUCGGACAUGAGGAUCACCCAUGUUAACUAUUGGAGAAGGGUCAGCGAAAG | 448 | 216 | – | – |
| UAACAUACAAAUAUACAUGAGGAUCACCCAUGUUUGUUGGGAAGAAGGGUAACUAUAUUACAUAUACAGGAUAUUUAACAUACU | 15.1 | 11.7 | – | – |

| Sequence | apparent Kd [1] [nM] | apparent Kd [2] [nM] | apparent Kd [3] [nM] | apparent Kd [4] [nM] |
| --- | --- | --- | --- | --- |
| GUCCCAGCUGAGGAUAUUAUCUGGCUCGACCGAUAAGAAGGCAGUACAUGAGGAUCACCCAUGUGGUUCGUUCG | – | – | 31.5 | 70.7 |
| AAAAAUGGAGGAUAUACAUGAGGAUCACCCAUGUGUGGCUAUACUAUGUGCUCGUCAGGUAGAAGGCCAAAAAA | – | – | 31.2 | 59.2 |
| UGAUAGGACAGAGGAUAUGCCGAUAGGAUCUACUAUCGAAGAAUCCUCACAUGAGGAUCACCCAUGUAGAAGGCUGUUCUAUCU | – | – | 8.18 | 33 |
| UCCUCACAUGAGGAUCACCCAUGUUAGGAUAUCUCGGUGCCCUGCAGGCAGUGGCACCAGAGAAGGAACGUGCA | – | – | 21.2 | 22.1 |
| UUUAUGUAAGAGAAGGAGGACUUCAUGAGGAUCACCCAUGUGUUAGUACUUAGGAUAUUUGACAACAUGAGGAUCACCCAUGUC | 59.9 | 58.4 | – | – |
| GAAAUACAUGAGGAUCACCCAUGUAAGGAUAUGCUAGCGGUCGGCUGACUGACUGCUAGCAGAAGGUACAUGAU | – | – | 80.9 | 108 |
| CUUAUUUUCGAAGGAUAUGGAUACAUGAGGAUCACCCAUGUAUAAAAUGAGAUCUAUUAUAUGAUCCAGAAGGUCGUUGUUUAU | – | – | 33.4 | 59.2 |
| AUCUUGUAAGGAUAUCUGACAAGUGACGAAAGUCACAGUUCAGAGAAGGUACAUGAGGAUCACCCAUGUAGAAC | – | – | 17.6 | 20.3 |
| AAUUCACAUGAGGAUCACCCAUGUCAGGAUAUGGUUUUAUUUUUUUCUUUUCUUGAUUCCAGAAGGGACAGCUA | – | – | 108 | 59.2 |
| UCAUACUUUCGAGGAUAUCGGUUAACAUAUUAACGAGAAGGCGAUAUAUUGUUUAAUCUUAUAAACAUGAGGAUCACCCAUGUA | 33.9 | 25.4 | – | – |
| GGGUACAUCGGAGGAUAUCAUGUAAAUACAUGAGGAUCACCCAUGUCGAUGGAGACAUCGGAGAUUGAGAAGGCCGAUGAACCG | 165 | 8.52 | – | – |
| CACGUCAGGAAACGGAGCGGCCAACAUGAGGAUCACCCAUGUGAGGAUAUGCCUACUAAAAGUAGGCAGAAGGCACAGAAGGCA | – | – | 38.2 | 160 |
| ACGUGUCGUGUAGGAUAUGACACAGGAAACUGGUCAGAAGGACAUGAGGAUCACCCAUGUAGAGUGUGUUAGGAUGACGUAUGC | – | – | 51.9 | 199 |
| GUACUGUAGUGAGGAUAUACGAGAUCGAUAGAUCGGCGAUCCAUAUAUACAUGAGGAUCACCCAUGUAGAAGGCACUUCAGUAC | – | – | 7.02 | 93.4 |
| GUGGAGUACGUAGGAUAUGUAGGAUAUUCCUACAUGAGGAUCACCCAUGUAAGCAUGGAAGAAGGACAGAAGGACGUGCUCCAG | 231 | 12.1 | – | – |
| UGGACUGGGCAGAAGGGACAUGAGGAUCACCCAUGUCUUGGGCUACUUCAGUCAGGAUAUGCCCAAUAAAUAUCCGUGCAUCAA | – | – | 13.3 | 67.1 |
| UUAAGUCAUGUAGGAUAUCCGAGGCGAAGCGUUGGAGAAGGACAUGAGGAUCACCCAUGUUCUAGCGUCUGAGUACAGAUGCAA | – | – | 22.7 | 33.7 |
| AGGAGUAAAGGGAAUAACAUGAGGAUCACCCAUGUAUGGGAGAGAAGGCAUAUCGGAGGACGAUAUGAGGAUAUUUAAACUUUA | 106 | 20.5 | – | – |
| CUUUAAGUCGAGAAGGACAUGAGGAUCACCCAUGUAGGAUAUCGAUUAGCUUACAACCCGAGCCGCAUUGGUAUGACUGGUGGG | 12.9 | 6.23 | – | – |
| GGAGACCUCGCAGGAUAUGCUGGACUUUGUCCAGCAGAAGGGUGAAAACAUGAGGAUCACCCAUGUAUGGUCUCCAAAUUUAAU | 1060 | 54.3 | – | – |
| GCUCUGCGAGGAUAUACAUGAGGAUCACCCAUGUGCGAGUUACUUGUGAGGUCGGUUGGUAGAAGGCGCGGAGG | – | – | 106 | 89.8 |
